# According to ChEMBL document CHEMBL1208768, “Synthesis, selective anti-Helicobacter pylori activity, and cytotoxicity of novel N-substituted-2-oxo-2H-1-benzopyran-3-carboxamides” (Bioorg Med Chem Lett, 2010):
# Active and inactive are the calls of the source. The rule behind the calls is not given here.
# Key:
# [1] = system: Citrobacter freundii; experiment: Antibacterial activity against Citrobacter freundii after 18 to 22 hrs by broth microdilution method; assay type: functional
# Method in brief: (§1)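 Clinical respiratory-tract isolates from patients, subcultured for purity and identified conventionally. Broth microdilution per NCCLS in Mueller–Hinton II broth; each plate had growth controls (bacteria, no compound) and medium-only controls. Incubation 18–22 h at 35 °C. MIC taken as the lowest concentration giving complete growth inhibition by unaided eye.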
# [2] = system: Klebsiella aerogenes; experiment: Antibacterial activity against Enterobacter aerogenes after 18 to 22 hrs by broth microdilution method; assay type: functional; method in brief: as §1
# [3] = system: Helicobacter pylori; experiment: Antibacterial activity against metronidazole-resistant Helicobacter pylori isolate 1 after 72 hrs by agar dilution method; assay type: functional; conditions: isolate 1, 72 h
# Method in brief: (§2)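 H. pylori clinical isolates (ATCC 43504 control each session) stored at -80 °C and subcultured twice on Columbia agar with 10% horse serum and 0.25% yeast extract. Suspensions of 0.5 McFarland were spotted by Steer's replicator at about 5 × 10⁵ CFU/spot onto agar with twofold compound dilutions. Plates were incubated 72 h at 37 °C in 10% CO₂. MIC was the lowest concentration without visible growth.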
# [4] = system: Helicobacter pylori; experiment: Antibacterial activity against metronidazole-resistant Helicobacter pylori NCTC 11637 after 72 hrs by agar dilution method; assay type: functional; conditions: NCTC 11637, 72 h; method in brief: as §2
# [5] = system: [Candida] sake; experiment: Antifungal activity against Candida sake after 24 hrs by broth microdilution method; assay type: functional; conditions: Fermentozyma sake
# Method in brief: (§3)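 Candida isolates from respiratory-tract specimens, tested by NCCLS broth microdilution in Sabouraud dextrose broth. Serial compound dilutions inoculated to 10³/mL, with fungus-only and medium-only controls. Incubated 24 h at 37 °C. MIC was the lowest concentration with complete visible growth inhibition.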
# [6] = Cytotoxicity against human EAhy926 cells assessed as cell survival at 0.5 ug/mL after 24 hrs by trypan blue exclusion assay; assay type: cell-based, EA.hy 926; conditions: read-out: Survival
# Method in brief: (§4)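 EAhy cells in DMEM (high glucose) with 10% FBS, at 1 × 10⁵/mL in exponential growth and 60–70% confluent, were exposed 24 h at 37 °C to compounds from DMSO stocks (final DMSO ≤0.5%). Controls were cells alone or with DMSO, and 1 mM sodium nitroprusside as positive control. Cells were scraped, mixed 1:1 with 0.4% Trypan blue and counted on a hemocytometer by two operators. Result given as % viable cells.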
# [7] = system: Pichia kudriavzevii; experiment: Antifungal activity against Candida krusei after 24 hrs by broth microdilution method; assay type: functional; method in brief: as §3
# [8] = system: Enterobacter; experiment: Antibacterial activity against Enterobacter after 18 to 22 hrs by broth microdilution method; assay type: functional; method in brief: as §1
# [9] = Cytotoxicity against human EAhy926 cells assessed as cell survival at 0.5 ug/mL after 24 hrs by MTT assay; assay type: cell-based, EA.hy 926; conditions: read-out: Survival
# [10] = system: Klebsiella oxytoca; experiment: Antibacterial activity against Klebsiella oxytoca after 18 to 22 hrs by broth microdilution method; assay type: functional; method in brief: as §1
# [11] = system: Staphylococcus aureus; experiment: Antibacterial activity against Staphylococcus aureus after 18 to 22 hrs by broth microdilution method; assay type: functional; method in brief: as §1
# [12] = system: AGS; experiment: Antiinflammatory activity in human AGS cells assessed as inhibition of IL-8 production at 5 ug/mL after 24 hrs; assay type: functional, cell-based
# Method in brief: (§5)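 AGS gastric adenocarcinoma cells were grown in F-12K with 10% FBS. They were seeded at 1 × 10⁵/mL for 24 h, preincubated 1 h with compound at 5 or 0.5 µg/mL, then exposed to H. pylori.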
# [13] = system: Escherichia coli; experiment: Antibacterial activity against Escherichia coli after 18 to 22 hrs by broth microdilution method; assay type: functional; method in brief: as §1
# [14] = system: Enterococcus faecalis; experiment: Antibacterial activity against Streptococcus faecalis after 18 to 22 hrs by broth microdilution method; assay type: functional; method in brief: as §1
# [15] = system: Proteus vulgaris; experiment: Antibacterial activity against Proteus vulgaris after 18 to 22 hrs by broth microdilution method; assay type: functional; method in brief: as §1
# [16] = system: AGS; experiment: Antiinflammatory activity in human AGS cells assessed as inhibition of IL-8 production at 0.5 ug/mL after 24 hrs; assay type: functional, cell-based; method in brief: as §5
# [17] = system: Helicobacter pylori; experiment: Antibacterial activity against Helicobacter pylori ATCC 43504 clinical isolates after 72 hrs by agar dilution method; assay type: functional; conditions: ATCC 43504, 72 h
# Method in brief: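 Agar dilution per NCCLS. Twenty clinical strains from duodenal ulcer or gastritis patients, with ATCC 43504 as control in each session, were subcultured twice on Columbia agar plus 10% horse serum and 0.25% yeast extract (72 h, 37 °C, 10% CO₂). Inoculum of 0.5 McFarland in Wilkins Chalgren broth, about 5 × 10⁵ CFU/spot by Steer's replicator. Plates held twofold compound dilutions down to 0.0039 µg/mL and were incubated 72 h at 37 °C, 10% CO₂. MIC was the lowest concentration inhibiting visible growth.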
# [18] = system: Klebsiella pneumoniae; experiment: Antibacterial activity against Klebsiella pneumoniae after 18 to 22 hrs by broth microdilution method; assay type: functional; method in brief: as §1
# [19] = system: Helicobacter pylori; experiment: Antibacterial activity against metronidazole-resistant Helicobacter pylori isolate 18 after 72 hrs by agar dilution method; assay type: functional; conditions: isolate 18, 72 h; method in brief: as §2
# [20] = system: Candida albicans; experiment: Antifungal activity against Candida albicans after 24 hrs by broth microdilution method; assay type: functional; method in brief: as §3
# [21] = Cytotoxicity against human EAhy926 cells assessed as cell survival at 5 ug/mL after 24 hrs by trypan blue exclusion assay; assay type: cell-based, EA.hy 926; conditions: read-out: Survival; method in brief: as §4
# [22] = system: AGS (Homo sapiens); experiment: Cytotoxicity against human AGS cells assessed as cell survival at 50 ug/mL after 24 hrs by MTT assay
# [23] = system: Staphylococcus haemolyticus; experiment: Antibacterial activity against Staphylococcus haemolyticus after 18 to 22 hrs by broth microdilution method; assay type: functional; method in brief: as §1
# [24] = Cytotoxicity against human EAhy926 cells assessed as cell survival at 0.05 ug/mL after 24 hrs by trypan blue exclusion assay; assay type: cell-based, EA.hy 926; conditions: read-out: Survival; method in brief: as §4
# [25] = system: Staphylococcus hominis; experiment: Antibacterial activity against Staphylococcus hominis after 18 to 22 hrs by broth microdilution method; assay type: functional; method in brief: as §1
# [26] = Cytotoxicity against human EAhy926 cells assessed as cell survival at 50 ug/mL after 24 hrs by trypan blue exclusion assay; assay type: cell-based, EA.hy 926; conditions: read-out: Survival; method in brief: as §4
# [27] = Cytotoxicity against human EAhy926 cells assessed as cell survival at 5 ug/mL after 24 hrs by MTT assay; assay type: cell-based, EA.hy 926; conditions: read-out: Survival
# [28] = system: Staphylococcus epidermidis; experiment: Antibacterial activity against Staphylococcus epidermidis after 18 to 22 hrs by broth microdilution method; assay type: functional; method in brief: as §1
# [29] = system: Helicobacter pylori; experiment: Antibacterial activity against metronidazole-resistant Helicobacter pylori isolate 8 after 72 hrs by agar dilution method; assay type: functional; conditions: isolate 8, 72 h; method in brief: as §2
# [30] = system: Helicobacter pylori; experiment: Antibacterial activity against metronidazole-resistant Helicobacter pylori isolate 20 after 72 hrs by agar dilution method; assay type: functional; conditions: isolate 20, 72 h; method in brief: as §2
Structure (SMILES),MIC [1] [µg/mL],MIC [2] [µg/mL],MIC [3] [µg/mL],MIC [4] [µg/mL],MIC [5] [µg/mL],MIC [7] [µg/mL],MIC [8] [µg/mL],MIC [10] [µg/mL],MIC [11] [µg/mL],inhibition [12],MIC [13] [µg/mL],MIC [14] [µg/mL],MIC [15] [µg/mL],inhibition [16],MIC50 [17] [µg/mL],MIC90 [17] [µg/mL],MIC [18] [µg/mL],MIC [19] [µg/mL],MIC [20] [µg/mL],MIC [23] [µg/mL],further results
CCOC(=O)c1ccc(NC(=O)c2cc3cc(O)ccc3oc2=O)cc1,> 128,> 128,4,8,> 128,> 128,> 128,> 128,> 128,inactive,> 128,> 128,> 128,inactive,4,8,> 128,8,> 128,> 128,"viability at 24 h, 0.5 ug/mL [6]: 83%; viability at 24 h, 0.5 ug/mL [9]: 99%; viability at 24 h, 5 ug/mL [21]: 80%; viability at 24 h, 50 ug/mL [22]: 82%; viability at 24 h, 0.05 ug/mL [24]: 93%; MIC [25]: > 128 µg/mL; viability at 24 h, 50 ug/mL [26]: 77%; viability at 24 h, 5 ug/mL [27]: 99%; MIC [28]: > 128 µg/mL; MIC [29]: 2 µg/mL; MIC [30]: 2 µg/mL"
CCOC(=O)c1ccc(NC(=O)c2cc3cc(OC)ccc3oc2=O)cc1,> 128,> 128,8,4,> 128,> 128,> 128,> 128,> 128,inactive,> 128,> 128,> 128,inactive,4,8,> 128,4,> 128,> 128,"viability at 24 h, 0.5 ug/mL [6]: 67%; viability at 24 h, 0.5 ug/mL [9]: 98%; viability at 24 h, 5 ug/mL [21]: 42%; viability at 24 h, 50 ug/mL [22]: 41%; viability at 24 h, 0.05 ug/mL [24]: 72%; MIC [25]: > 128 µg/mL; viability at 24 h, 50 ug/mL [26]: 36%; viability at 24 h, 5 ug/mL [27]: 58%; MIC [28]: > 128 µg/mL; MIC [29]: 4 µg/mL; MIC [30]: 4 µg/mL"
O=C(O)c1ccc(NC(=O)c2cc3cc(Br)cc(Br)c3oc2=O)cc1,> 128,> 128,16,16,> 128,> 128,> 128,> 128,> 128,inactive,> 128,> 128,> 128,inactive,16,16,> 128,16,> 128,> 128,MIC [25]: > 128 µg/mL; MIC [28]: > 128 µg/mL; MIC [29]: 16 µg/mL; MIC [30]: 16 µg/mL
COc1ccc2oc(=O)c(C(=O)Nc3ccc(C(=O)O)cc3)cc2c1,> 128,> 128,8,4,> 128,> 128,> 128,> 128,> 128,inactive,> 128,> 128,> 128,inactive,4,8,> 128,4,> 128,> 128,"viability at 24 h, 0.5 ug/mL [9]: 99%; viability at 24 h, 5 ug/mL [21]: 69%; viability at 24 h, 0.05 ug/mL [24]: 85%; MIC [25]: > 128 µg/mL; viability at 24 h, 50 ug/mL [26]: 62%; viability at 24 h, 5 ug/mL [27]: 99%; MIC [28]: > 128 µg/mL; MIC [29]: 4 µg/mL; MIC [30]: 4 µg/mL"
O=C(O)c1ccc(NC(=O)c2cc3cccc(O)c3oc2=O)cc1,> 128,> 128,> 128,4,> 128,> 128,> 128,> 128,> 128,inactive,> 128,> 128,> 128,inactive,> 128,> 128,> 128,> 128,> 128,> 128,MIC [25]: > 128 µg/mL; MIC [28]: > 128 µg/mL; MIC [29]: > 128 µg/mL; MIC [30]: > 128 µg/mL
CCOC(=O)N1CCC(NC(=O)c2cc3cc(Br)ccc3oc2=O)CC1,> 128,> 128,32,64,> 128,> 128,> 128,> 128,> 128,inactive,> 128,> 128,> 128,inactive,64,64,> 128,32,> 128,> 128,MIC [25]: > 128 µg/mL; MIC [28]: > 128 µg/mL; MIC [29]: 64 µg/mL; MIC [30]: 32 µg/mL
